From PubChem BioAssay
An excerpt weighted towards active compounds, which were near 3.3% of everything screened.
TDP2 absorb = human TDP2 enzyme inhibitors, primary screen, biochemical, epi absorbance, recombinant enzyme; Tyrosyl-DNA phosphodiesterase 2 (Homo sapiens), O95551; T5PNP hydrolysis, p-nitrophenol absorbance 415 nm; inhibition, % at 12.8 µM; 370,000 compounds, 0.34% hits;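 active means inhibition above the mean of all tested compounds plus 3 SD, set per campaign, cut at about 25% in these data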;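 further: 0% = DMSO with enzyme and 100% = buffer with substrate but no TDP2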
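Read-out basis: percent inhibition. System: recombinant human TDP2. Buffer or medium: Mg2+-containing Tris-HCl buffer, pH 7.5. Repeats: single replicate. Timing: reaction 2 h, 37 °C. Benchmarks: high control without enzyme, low control DMSO plus TDP2. Probe or stimulus: 5 mM T5PNP. Doses: 12.8 µM only. Measured by: epi absorbance of p-nitrophenol freed from T5PNP by hydrolysis.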
UHRF1 binding = UHRF1 methylated DNA binding inhibitors, primary screen, counter-screen for MBD2 inhibitor project, biochemical, TR-FRET, human UHRF1, single concentration. E3 ubiquitin-protein ligase UHRF1 (Homo sapiens), Q96T88. UHRF1 binding to methylated oligo. inhibition, % at 4.4 µM. 370,000 compounds, 0.75% hits. AID 687016, 2013; in the data active means inhibition above about 21%;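 further: UHRF1 SRA domain binding a hemimethylated CpG hairpin DNA probe; 0% = median of test compound wells and 100% = reference inhibitor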
SIAE inh = human SIAE inhibitors, primary screen, biochemical, fluorescence polarization, FP-Rh probe, 1536-well HTS. Sialate O-acetylesterase (Homo sapiens), Q9HAT2. SIAE FP-Rh probe binding. inhibition, % at 9.66 µM. 370,000 compounds, 0.69% hits. AID 1053197, 2014;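 active means inhibition above a cutoff: mean of compounds within the control limits plus 3 SD of those, cut at about 17% in these data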;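 further: 0% = plate median of compound wells and 100% = probe without SIAE protein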
LEDGF integ inh = blockers of LEDGF/p75-dependent integrase strand transfer – biochemical, TR-FRET, high throughput, primary screen; HIV-1 integrase (with human LEDGF/p75); TR-FRET IN-LEDGF/p75 DNA integration, Eu/Cy5; inhibition, % at 3.7 µM; 370,000 compounds, 0.64% hits;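 active means inhibition above the screen-wide mean plus 3 SD, cut at about 13% in these data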;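 further: signal is the Cy5 over europium emission ratio at 671 and 618 nm; 0% = plate median of compound wells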
PRMT1 inh = PRMT1 methyltransferase inhibitors, primary screen, biochemical, fluorescence polarization. 370,000 compounds, 1.3% hits. recombinant PRMT1, activity-based probe fluorescence polarization. inhibition, % at 2.79 µM. Protein arginine N-methyltransferase 1 (Homo sapiens), Q99873. AID 652257, 2013;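 active means inhibition above about 21% made by adding two undisclosed values, limit read from the data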
Target sequence (Q99873 whole entry, looked up): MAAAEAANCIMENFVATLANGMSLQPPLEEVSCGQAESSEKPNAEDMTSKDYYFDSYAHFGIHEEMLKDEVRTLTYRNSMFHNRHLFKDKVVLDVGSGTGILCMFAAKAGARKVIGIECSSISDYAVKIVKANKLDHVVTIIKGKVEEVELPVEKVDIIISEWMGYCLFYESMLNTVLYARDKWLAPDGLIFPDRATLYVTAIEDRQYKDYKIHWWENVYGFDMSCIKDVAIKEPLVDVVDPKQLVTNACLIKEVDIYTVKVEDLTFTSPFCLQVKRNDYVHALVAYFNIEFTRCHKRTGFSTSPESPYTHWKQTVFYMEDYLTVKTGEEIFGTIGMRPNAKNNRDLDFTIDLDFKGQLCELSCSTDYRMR
MBD2 DNA inh = inhibitors of MBD2 binding to methylated DNA, primary screen, biochemical, TR-FRET, DNA-binding domain, human; MBD2 binding to methylated oligonucleotide; AID 686964, 2013; inhibition, % at 4.4 µM; Methyl-CpG-binding domain protein 2 (Homo sapiens), Q9UBB5; 370,000 compounds, 0.31% hits; in the data active means inhibition above about 13%
TDP2 confirm = human TDP2 enzyme inhibitors, retest, confirmation, biochemical, epi absorbance, recombinant enzyme | shares compounds with TDP2 absorb | absorbance read-out | inhibition, % at 12.8 µM | 1,100 compounds, 22% hits | AID 743263, 2014; in the data active means inhibition above about 25%;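 further: 0% = vehicle with enzyme and 100% = no enzyme buffer only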
Starred values were filed as active, the others as inactive; nt = no result given.

SMILES	TDP2 absorb	UHRF1 binding	SIAE inh	LEDGF integ inh	PRMT1 inh	MBD2 DNA inh	TDP2 confirm
CN(C)c1cccc(-c2cnc(N3CCC(C(N)=O)CC3)s2)c1	-4	-2	7	3	3	-5	nt
Cc1ccc(C)c(NC(=O)CNS(=O)(=O)c2ccc3[nH]c(=O)oc3c2)c1	-3	2	0	-2	2	2	nt
COc1ccccc1NC(=O)OCCCN1CCC2(CCC(C)CC2)C1=O (stereo not drawn)	2	-3	10	-3	1	-1	nt
O=C(NCCCc1ccccc1)[C@@H]1Cc2ccccc2CN1	-4	0	-1	0	-2	1	nt
COc1ccc(CN2CCCC(C(=O)N3CCCC3)C2)c(OC)c1 (stereo not drawn)	31*	-1	10	2	-3	-1	6
CCCNC(=O)NS(=O)(=O)c1ccc(Cl)cc1	-7	-2	2	-4	-3	0	nt
O=C(N[C@H](Cc1ccccc1)C(=O)N1CCN(Cc2ccccn2)CC1)[C@H]1O[C@@H](n2ccc(=O)[nH]c2=O)[C@H](O)[C@@H]1O	-5	-2	4	-4	-1	-3	nt
O=C(N[C@@H](Cc1ccccc1)c1nc2ccccc2[nH]1)c1ccc([N+](=O)[O-])cc1	25*	18	5	3	3	7	5
COc1ccccc1C(=O)COC(=O)C(CCSC)NC(=O)COc1ccccc1 (stereo not drawn)	25*	-4	2	0	-3	-6	1
O=C1C2(CCCC13COC(c1ccc(O)cc1)OC3)COC(c1ccc(O)cc1)OC2 (stereo not drawn)	25*	12	-1	0	-3	6	3
COC1=C(Nc2ccc(O)cc2)C(=O)c2ccccc2C1=O	48*	-23	9	6	-3	-24	6
NC(=O)C1CCCN(C(=O)CCCNC(=O)c2ccc(Cl)cc2)C1 (stereo not drawn)	30*	0	2	-1	-1	4	7
CCOC(=O)c1cnc(N)nc1-c1ccccc1	11	0	10	0	3	2	nt
Cc1cccc(CN2CCSCCS2(=O)=O)c1	2	-2	0	-3	-1	-3	nt
Cc1n[nH]c(C)c1S(=O)(=O)NC(C)Cc1ccccn1 (stereo not drawn)	1	4	6	3	-1	2	nt
CCc1ccc2cc(F)cc(F)c2n1	45*	1	2	-3	0	-1	-9
Cc1[nH]n(-c2ccccc2)c(=O)c1/C=N/c1nn[nH]n1	27*	-8	5	4	-2	-2	9
CCOC(=O)C1=C(C)OC2(O)c3ccccc3C(=O)C12O (stereo not drawn)	70*	5	-10	12	-1	2	81*
COC(=O)CCCC1=CC2=C(c3ccccc3)C(=O)C(C)(OC(=O)C3CCCC3)C(=O)C2=CN1CC(C)C (stereo not drawn)	25*	4	0	7	6	0	14
CCN(CC)C(=O)CC[C@@H]1CC[C@]2(CCCN(C(=O)C(C)(C)C)C2)O1	-2	-1	-1	1	1	-2	nt
Cc1cccc(C)c1OCC(=O)N/N=C/c1cc2c(cc1[N+](=O)[O-])OCO2	0	0	-2	-1	2	5	nt
CCCCOC(=O)C1=C(C)NC2(O)c3ccccc3C(=O)C12O (stereo not drawn)	61*	-5	-1	3	1	-9	25*
CCOc1ccccc1NC(=O)Cn1nc(-c2ccco2)ccc1=O	1	-1	0	-3	8	-2	nt
CCCC1CCC2(CC1)CCC2OC(=S)Nc1cccc(C(F)(F)F)c1 (stereo not drawn)	0	5	-1	-2	2	0	nt
Cc1ccccc1NC(=O)Nc1ccc2c(c1)C(=O)N(C)[C@H]1CC[C@H](CC(=O)NCC3CC3)O[C@@H]1CO2	-9	6	-4	7	-1	9	nt
SMILES	TDP2 absorb	UHRF1 binding	SIAE inh	LEDGF integ inh	PRMT1 inh	MBD2 DNA inh	TDP2 confirm
CC(NCc1ccco1)C(=O)N1CCN(c2cccc(C(F)(F)F)c2)CC1 (stereo not drawn)	3	0	6	-2	-3	-1	nt
Cc1cccc(NC(=S)Nc2cccc3ccccc23)c1	25*	-4	17	8	5	-2	-2
CCCCCCN1CCS(=O)(=O)N(Cc2ccc(F)cc2)C(C(=O)OC)C1 (stereo not drawn)	-15	0	-2	2	6	0	nt
COc1cc(C2Nc3ccccc3C(=O)N2c2ccccc2)ccc1O (stereo not drawn)	29*	19	5	6	4	10	5
S=C(Nc1ccc2nsnc2c1)N1CCCCCC1	62*	-3	5	5	2	-3	68*
Cc1cnc(CNC(=O)CC2C(=O)NCCN2Cc2cccc(F)c2F)cn1 (stereo not drawn)	25*	0	-5	1	3	0	-3
CCOC(=O)CC[C@@H]1CC[C@]2(CCCN(C(=O)C3CCCCC3)C2)O1	7	0	4	-4	0	7	nt
CCCCCN(C(=O)CCC(=O)OCC(=O)NCc1cccc(OC)c1)c1c(N)n(CCCC)c(=O)[nH]c1=O	75*	0	-6	0	0	3	-2
CC(=O)Oc1cccc2c1C(=O)c1c(OC(C)=O)cc(C(=O)O)cc1C2=O	3	-5	4	-1	18	-5	nt
Cc1c(O)ccc2c(CC(=O)N[C@@H](Cc3ccc(O)cc3)C(=O)O)cc(=O)oc12	31*	-4	-2	1	-1	3	4
O=C(N[C@H](C(=O)N1CCC[C@H]1C(=O)NC1CCCC1)c1ccccc1)C1CCCC1	1	6	-2	-1	1	6	nt
Cc1oc2c(c1C(=O)c1ccccc1)C(=O)C(=O)c1ccccc1-2	38*	7	3	-1	4	2	55*
Cc1ccc(C)c(S(=O)(=O)NCc2ccc(C(=O)N3CCOCC3)cc2)c1	25*	1	4	5	-2	-3	-5
CC(C)N(C(N)=NC(=O)OCc1ccccc1)C(C)C	9	4	-6	0	-4	-3	nt
